pIC50, pKi: −log10 of the molar value.
Molecular target: T1, Corticotropin-releasing factor receptor 1 (Homo sapiens, UniProt P34998)
T1 sequence (P34998 whole entry): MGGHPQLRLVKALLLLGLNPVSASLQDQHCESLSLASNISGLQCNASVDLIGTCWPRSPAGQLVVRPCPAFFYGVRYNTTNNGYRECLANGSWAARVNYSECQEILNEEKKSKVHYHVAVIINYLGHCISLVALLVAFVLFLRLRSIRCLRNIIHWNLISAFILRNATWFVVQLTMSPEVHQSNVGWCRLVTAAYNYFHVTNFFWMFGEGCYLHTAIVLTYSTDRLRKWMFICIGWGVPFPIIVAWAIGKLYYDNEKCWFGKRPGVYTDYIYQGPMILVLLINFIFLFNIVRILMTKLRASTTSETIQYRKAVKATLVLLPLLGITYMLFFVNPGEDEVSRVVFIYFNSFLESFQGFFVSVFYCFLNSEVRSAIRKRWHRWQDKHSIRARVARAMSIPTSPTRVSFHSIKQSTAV
Assay: Binding affinity for human corticotropin releasing factor receptor 1 expressed in LtK- cells using [125I]sauvagine
Assay type: cell-based
Conditions: not given
Procedure, shortened: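 Buffer: DPBS with 10 mM MgCl2 and 2 mM EGTA, pH 7.4. Competitor 10 pM to 1 µM, run in duplicate, 2 h at room temperature. Bound ligand separated by vacuum filtration and counted by gamma counter. Nonspecific binding taken with excess unlabeled sauvagine. Ki from nonlinear curve fitting.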

Row | Compound | pKi
1 | CCCC(CCC)N1CCn2nc(-c3ccc(Cl)cc3Cl)c3nc(C)cc1c32 | 8.30
2 | CC[C@H]1Cn2nc(-c3ccc(Cl)cc3C)c3nc(C)cc(c32)N1CC1CC1 | 8.10
3 | CC[C@H]1Cn2nc(-c3ccc(Cl)cc3C(F)(F)F)c3nc(C)cc(c32)N1CC1CC1 | 7.70
4 | CC[C@H]1Cn2nc(-c3ccc(C(F)(F)F)cc3Cl)c3nc(C)cc(c32)N1CC1CC1 | 8.40
5 | CC[C@H]1Cn2nc(-c3ccc(C)cc3Cl)c3nc(C)cc(c32)N1CC1CC1 | 8.20
6 | CC[C@H]1Cn2nc(-c3ccc(Cl)cc3Cl)c3nc(C)cc(c32)N1CC(C)C | 7.80
7 | CC[C@H]1Cn2nc(-c3ccc(Cl)cc3Cl)c3nc(C)cc(c32)N1CC | 7.20
8 | CCCCC(CCCC)N1CCn2nc(-c3ccc(Cl)cc3Cl)c3nc(C)cc1c32 | 8.30
9 | Cc1cc2c3c(n1)c(-c1ccc(Cl)cc1Cl)nn3C[C@H](C)N2CC1CC1 | 8.10
10 | CC[C@H]1Cn2nc(-c3ccc(OC)cc3C)c3nc(C)cc(c32)N1CC1CC1 | 8.00
11 | CC[C@@H]1Cn2nc(-c3ccc(Cl)cc3Cl)c3nc(C)cc(c32)N1CC1CC1 | 6.90
12 | CC[C@H]1Cn2nc(-c3ccc(C(=O)OC)cc3Cl)c3nc(C)cc(c32)N1CC1CC1 | 6.80
13 | CC[C@H]1Cn2nc(-c3ccc(Cl)cc3Cl)c3nc(C)cc(c32)N1CCOC | 7.30
14 | CC[C@H]1Cn2nc(-c3ccc(Cl)cc3Cl)c3nc(C)cc(c32)N1 | 6.10
15 | CC[C@H]1Cn2nc(-c3ccc(C(C)C)cc3C(F)(F)F)c3nc(C)cc(c32)N1CC1CC1 | 8.10
16 | CC[C@H]1Cn2nc(-c3ccc(OC)cc3Cl)c3nc(C)cc(c32)N1CC1CC1 | 8.40
17 | CC[C@H]1Cn2nc(-c3ccc(F)cc3Cl)c3nc(C)cc(c32)N1CC1CC1 | 7.90
18 | CCCCN1c2cc(C)nc3c(-c4ccc(Cl)cc4Cl)nn(c23)C[C@@H]1CC | 8.20
19 | Cc1cc2c3c(n1)c(-c1ccc(Cl)cc1Cl)nn3CCN2C1CCCCC1 | 6.80

Row | Compound | pKi
20 | CCCN1c2cc(C)nc3c(-c4ccc(Cl)cc4Cl)nn(c23)C[C@@H]1CC | 7.50
21 | Cc1cc2c3c(n1)c(-c1ccc(Cl)cc1Cl)nn3CCN2C(C)C | 7.10
22 | Cc1cc2c3c(n1)c(-c1ccc(Cl)cc1Cl)nn3C[C@H](c1ccccc1)N2CC1CC1 | 8.00
23 | CC[C@H]1Cn2nc(-c3ccc(Cl)cc3Cl)c3nc(C)cc(c32)N1Cc1ccccc1 | 6.80
24 | CC[C@H]1Cn2nc(-c3ccc(Cl)cc3OC)c3nc(C)cc(c32)N1CC1CC1 | 7.60
25 | CC[C@H]1Cn2nc(-c3ccc(C(F)(F)F)cc3C(F)(F)F)c3nc(C)cc(c32)N1CC1CC1 | 8.10
26 | Cc1cc2c3c(n1)c(-c1ccc(Cl)cc1Cl)nn3CCN2CC1CC1 | 7.10
27 | Cc1cc2c3c(n1)c(-c1ccc(Cl)cc1Cl)nn3CCN2CC(C)C | 6.40
28 | Cc1cc2c3c(n1)c(-c1ccc(Cl)cc1Cl)nn3C[C@H](C(C)C)N2CC1CC1 | 8.30
29 | CC[C@H]1Cn2nc(-c3ccc(OC)cc3C(F)(F)F)c3nc(C)cc(c32)N1CC1CC1 | 8.10
30 | CCC[C@H]1Cn2nc(-c3ccc(Cl)cc3Cl)c3nc(C)cc(c32)N1CC1CC1 | 8.40
31 | CC[C@H]1Cn2nc(-c3ccc(Cl)cc3Cl)c3nc(C)cc(c32)N1CC1CCC1 | 7.70
32 | CC[C@H]1Cn2nc(-c3ccc(Cl)cc3F)c3nc(C)cc(c32)N1CC1CC1 | 7.30
33 | CC[C@H]1Cn2nc(-c3ccc(C)cc3C)c3nc(C)cc(c32)N1CC1CC1 | 7.90
34 | CCC(CC)N1CCn2nc(-c3ccc(Cl)cc3Cl)c3nc(C)cc1c32 | 8.40
35 | CCC(COC)N1CCn2nc(-c3ccc(Cl)cc3Cl)c3nc(C)cc1c32 (centres undefined) | 7.20
36 | CCCN(CC1CC1)c1cc(C)nc2c(-c3ccc(Cl)cc3Cl)nn(C)c12 | 8.80
37 | CCCCN(CC)c1nc(C)nc2c1c(C)c(C)n2-c1c(C)cc(C)cc1C [ANTALARMIN] | 8.60

Species on record: Rattus norvegicus
Assay: In vitro Inhibition of CRF-stimulated ACTH release in rat anterior pituitary cells, upon 9 min incubation at 37 degree C
Assay type: functional, cell-based
Conditions: Pituitary gland cell, 4 h, in the assay text read “4 h incubation” for “9 min incubation”
Procedure, shortened: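 Pituitaries from 7-week-old female Sprague Dawley rats digested with collagenase (1.5 h, 37 °C), then neuraminidase (9 min, 37 °C). Cells cultured 2-3 days in 3% FCS/BBM-T at 40,000 cells/well. Antagonist (1 pM to 1 µM) added with 0.5 nM r/hCRF in BBM-T for 4 h at 37 °C. Medium ACTH measured by RIA.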

Row | Compound | pIC50
38 | CC[C@H]1Cn2nc(-c3ccc(Cl)cc3Cl)c3nc(C)cc(c32)N1CC1CC1 | 6.90

Molecular target: T1, Corticotropin-releasing factor receptor 1
Assay: In vitro inhibition of CRF-stimulated cAMP production in cell membranes expressing human CRF1 receptor
Assay type: functional, cell-based
Conditions: in the assay text read “whole cells” for “cell membranes”
Procedure, shortened: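 Live whole L-hCRF1 cells (LtK- cells expressing human CRF1 receptor) were plated at 100 000 cells/well the day before and washed with DPBS. Buffer was DMEM without phenol red with 1 mM IBMX. CRF plus antagonist at various concentrations were added for 30 min at 37 °C in 5% CO2. Total cAMP was read by chemiluminescent immunoassay and IC50 was obtained by nonlinear curve fitting.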

Row | Compound | pIC50
39 | CC[C@H]1Cn2nc(-c3ccc(Cl)cc3Cl)c3nc(C)cc(c32)N1CC1CC1 | 7.10
